Compounds with a hit are over-represented: about 0.38% of the library has one in this group of screens.
proCasp7 act – activates human procaspase-7, counter-screen for procaspase-3 activators; P55210; recombinant procaspase-7, Ac-DEVD-pNA absorbance 405 nm; D23A/D198A/D206A triple mutant, cannot self-cleave; scale: DMSO 0, 5 µM enzyme 100; activation, % at 8.5 µM; 330,000 tested, 0.093% active; AID 463210;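 active = percent activation above the screen-wide mean plus 3 SD, cut at about 25% in these data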
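Replicates: singlicate. Assay system: Procaspase-7 triple mutant (PC-7 D3A). Signal: 405 nm absorbance of p-nitroaniline. Times: 1 h preincubation, 2 h reaction. Buffer or medium: Zinc-free HEPES pH 7.4 with 300 mM NaCl, 0.01% Triton X-100. Also added: DEVD-pNA substrate. Benchmarks: DMSO wells as 0%, DMSO with 5 µM added PC-7 as 100%.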
A1 inh – inhibitors of the anti-apoptotic protein A1, read as caspase activation. AID 2462. caspase activation, % (test concentration not listed). MEF A1-2A-BIM cells, Caspase-Glo 3/7 luminescence, 3 h; percent of clofoctol response, vehicle zero. 330,000 tested, 0.066% active;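 active = over half of replicate activation scores above 10%, or exactly half above 10 with the replicate mean above 10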
GSK3B inh – human GSK3beta kinase inhibition | P49841 | GST-GSK3beta kinase, ADP-Glo luminescence, 60 min; active compounds read low | activity score (negative = inhibition), % at 10 µM | 300,000 tested, 0.038% active | AID 2097;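 active = more than half of replicate wells score below -50%, meaning over 50% inhibition versus plate controls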
Target sequence (P49841 whole entry, looked up): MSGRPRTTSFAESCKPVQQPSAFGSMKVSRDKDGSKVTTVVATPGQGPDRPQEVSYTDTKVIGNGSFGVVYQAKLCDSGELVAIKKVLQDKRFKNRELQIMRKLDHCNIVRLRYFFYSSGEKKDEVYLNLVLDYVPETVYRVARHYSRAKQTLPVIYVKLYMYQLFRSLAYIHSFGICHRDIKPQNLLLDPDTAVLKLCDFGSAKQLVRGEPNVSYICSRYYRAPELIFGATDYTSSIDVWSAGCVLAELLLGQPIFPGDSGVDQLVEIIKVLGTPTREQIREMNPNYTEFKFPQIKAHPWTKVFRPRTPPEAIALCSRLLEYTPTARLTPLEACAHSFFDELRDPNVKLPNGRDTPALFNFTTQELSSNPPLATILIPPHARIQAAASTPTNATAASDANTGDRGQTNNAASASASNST
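Test system – GST-tagged human GSK3beta kinase, cell-free · Incubation – 60 min enzyme reaction, room temperature · Signal – ADP-Glo luminescence · Also added – peptide substrate and ATP at 25 µM · Controls – DMSO neutral wells and GW8510 at 20 µM as positive · Buffer or medium – Tris/MgCl2 kinase buffer · Measure – Luminescence-derived activity versus plate DMSO and GW8510 wells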
procasp3 activ – activators of human procaspase-3; P42574; recombinant procaspase-3 D3A, Ac-DEVD-pNA absorbance 405 nm; activation, % at 8.5 µM; 330,000 tested, 0.11% active;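 active = activation above the mean of all tested compounds plus 3 SD, cut at about 21% in these data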
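Compound: 8.5 µM single point, 0.8% DMSO / Material: Autoprocessing-dead procaspase-3 D3A mutant enzyme / Timing: 1 h preincubation plus 2 h reaction at 25 °C / Medium: Zinc-free HEPES/NaCl buffer with 0.01% Triton X-100 at pH 7.4 / Technique: 405 nm absorbance of p-nitroaniline, reads at 0 and 120 min / Repeats: one well per compound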
STK33 inh – human STK33 kinase inhibition. Q9BYT3. inhibition, % at 10 µM. 320,000 tested, 0.073% active. purified STK33, MBP phosphorylation, ADP-Glo luminescence. AID 2661;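 active = inhibition at or above 25%, using the most active replicate where run in duplicate; inactive = inhibition below 25%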
GSK3A inh – human GSK-3 alpha kinase inhibition | ADP-Glo luminescence, 60 min | 320,000 tested, 0.1% active | AID 2650 | inhibition, % at 10 µM | P49840;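 active = more than half of replicates show inhibition above 20%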;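 also: GST-tagged GSK-3 alpha with peptide substrate and 25 µM ATP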
Each line names hits and unclear results; the compound was inactive in the other large screens.

Cc1nonc1OCCn1c([N+](=O)[O-])cnc1C	none
O=C(N=Nc1c(O)[nH]c2ccc([N+](=O)[O-])cc12)c1cc(-c2ccccc2Cl)nc2ccccc12	A1 inh 48
CCCn1c(NC(=O)c2ccccc2)nc2ccccc21	none
Nc1nc(NCCO)nc(NCC2CCCO2)c1[N+](=O)[O-] (centres undefined)	GSK3A inh 80
COc1ccc(NC(=S)Nc2ccc3cn[nH]c3c2)cc1	STK33 inh 39
CCOC(=O)CSc1ccc2nnc(-c3ccncc3)n2n1	GSK3A inh 81
O=C(Nc1cc(C(=O)Nc2ccccc2C(=O)O)cc(C(=O)Nc2ccccc2C(=O)O)c1)c1ccccc1	STK33 inh 49
O=C(CCc1ccc(O)cc1)c1c(O)cc(O)cc1O	STK33 inh 30
CN(CCOc1ccccc1)CC(=O)Nc1ccc(Cl)cc1[N+](=O)[O-]	none (no result: STK33 inh, GSK3A inh)
Nc1nonc1-n1nnc(C(=O)N/N=C/c2ccccc2F)c1CN1CCc2ccccc21	GSK3B inh -50
CCc1cccc(NC(=O)C2CCN(S(=O)(=O)c3ccc4c(c3)NC(=O)CO4)CC2)c1	A1 inh 9.7
Cc1cc2nc(-c3ccc[nH]c3=O)[nH]c2cc1C	GSK3A inh 61
COCCn1c(=NC(=O)c2sc3ccccc3c2Cl)sc2cc(S(N)(=O)=O)ccc21	none
CC(Sc1ccc2nnc(-c3ccc(F)cc3)n2n1)C(=O)O (centres undefined)	GSK3A inh 51
CCCc1c(C(=O)NNc2cc(C(F)(F)F)ccc2Cl)cnn1-c1ccccc1	none
CCNc1nc(N)c(C(=O)c2ccc(Cl)s2)s1	GSK3B inh -90, GSK3A inh 98
CCCn1c(NC(=O)c2cccc(S(=O)(=O)N3CCCC3)c2)nc2ccccc21	STK33 inh 44
[N-]=[N+]=NC1CC(CO)OC1n1ccc(=O)[nH]c1=O (centres undefined)	none
CCN1/C(=C/C(C)=O)Sc2ccc(OC)cc21	GSK3A inh 56
CCc1cc2c(=O)c(-c3cnn(-c4ccccc4)c3)c(C)oc2cc1OCC(=O)Nc1cccc(C)c1	A1 inh 7.9
O=c1oc2cc(O)ccc2cc1-c1ccccc1	none (no result: GSK3A inh)
O=C(O)Cc1ccc(N=Cc2c(O)ccc3ccccc23)cc1	STK33 inh 50
O=C(Nc1c2c(nn1-c1cccc(Cl)c1)CS(=O)(=O)C2)c1ccc2c(c1)OCO2	none
Nc1nc(NCC2CCCO2)nc(Nc2ccccc2)c1[N+](=O)[O-] (centres undefined)	none
CCOC(=O)CSc1ccc2nnc(-c3cccs3)n2n1	GSK3B inh -61, GSK3A inh 61
COc1cn(-c2ccccc2)nc1C(=O)NCc1ccccc1	none
N#CC1=C2SCN(c3ccccc3)CN2C(=O)CC1c1ccccc1Cl (centres undefined)	none
Cc1ccc(C(=O)C2CCN(CC(=O)Nc3ccccc3C)CC2)cc1	none
CCn1cc(/C=C/C(=O)c2ccc(O)cc2)c(C)n1	STK33 inh 44
CC(C)(C)c1cc(C(c2cccnc2)N2CCN(CCO)CC2)cc(C(C)(C)C)c1O (centres undefined)	A1 inh 25
CCCCCCCCCCCCCCCC[N+](C)(C)CCN(Cc1ccc(OC)cc1)c1ncccn1	STK33 inh 43 (no result: GSK3B inh)
Cc1c(-c2ccncc2)oc2ccc(Br)cc2c1=O	none
O=c1cc(-c2ccc(O)cc2)oc2ccccc12	none
O=C(Nc1ccc(Cl)cc1Cl)c1cccc(N2C(=O)C=CC2=O)c1	A1 inh 14
Cc1cc(C)cc(NC(=O)/C(C#N)=C/c2cn(CC(=O)NCc3ccco3)c3ccccc23)c1	A1 inh 17
Cc1cc(N2CCCCC2)nc(SCC(=O)c2ccccc2)n1	none
O=C1NCC(COc2ccc(Cl)cc2)O1 (centres undefined)	none
COc1ccc2occ(C(=O)c3ccc(N)cc3)c2c1	none (no result: proCasp7 act, procasp3 activ)
COCC(C)NCC(=O)NC(C)CCc1ccccc1 (centres undefined)	none
O=C(COc1ccccc1[N+](=O)[O-])N/N=C/c1ccc(O)cc1	GSK3B inh -51 (no result: STK33 inh, GSK3A inh)
CCCCCCCCCCCCCCCC[n+]1cccc2ccccc21	STK33 inh 50 (no result: GSK3B inh)

Screens (PubChem)
